In ChEMBL document CHEMBL1155462, “Structure-activity relationship for thiohydantoin androgen receptor antagonists for castration-resistant prostate cancer (CRPC)” (J Med Chem, 2010):
Calls of active or inactive are those of the source. The calls are words filed in the database; no cut-off is given here.

What was measured:
[1] = biological target: T1, Androgen receptor (Rattus norvegicus) (UniProt P15207); assay: Antagonist activity at androgen receptor in rat prostate gland at 1.25 to 10 uM by luciferase reporter gene assay; assay type: functional, tissue-based
T1 sequence (whole entry): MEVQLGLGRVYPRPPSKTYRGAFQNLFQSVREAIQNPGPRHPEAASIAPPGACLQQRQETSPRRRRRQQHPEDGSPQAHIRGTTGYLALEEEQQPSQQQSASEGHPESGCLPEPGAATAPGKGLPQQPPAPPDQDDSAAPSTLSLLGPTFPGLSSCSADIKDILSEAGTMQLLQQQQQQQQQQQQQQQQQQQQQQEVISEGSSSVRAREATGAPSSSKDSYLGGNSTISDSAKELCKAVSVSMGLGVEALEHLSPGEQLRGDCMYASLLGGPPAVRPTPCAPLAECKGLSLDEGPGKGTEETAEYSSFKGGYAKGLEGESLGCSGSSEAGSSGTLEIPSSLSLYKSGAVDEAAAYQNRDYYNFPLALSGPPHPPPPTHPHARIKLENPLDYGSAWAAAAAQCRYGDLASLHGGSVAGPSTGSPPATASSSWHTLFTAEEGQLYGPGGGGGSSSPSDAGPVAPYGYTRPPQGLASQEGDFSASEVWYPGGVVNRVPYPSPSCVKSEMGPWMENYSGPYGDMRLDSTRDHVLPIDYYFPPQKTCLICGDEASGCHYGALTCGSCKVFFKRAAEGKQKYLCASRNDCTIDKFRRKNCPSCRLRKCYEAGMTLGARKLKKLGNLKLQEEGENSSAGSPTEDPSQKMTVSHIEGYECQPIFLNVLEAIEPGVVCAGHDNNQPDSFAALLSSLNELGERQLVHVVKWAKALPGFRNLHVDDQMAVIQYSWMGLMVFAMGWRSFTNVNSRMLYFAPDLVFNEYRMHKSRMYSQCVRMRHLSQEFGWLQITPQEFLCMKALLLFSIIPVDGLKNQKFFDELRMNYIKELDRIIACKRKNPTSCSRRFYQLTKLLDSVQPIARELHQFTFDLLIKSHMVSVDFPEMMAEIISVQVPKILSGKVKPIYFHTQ

LNCaP [2] = assay: Inhibition of prostate specific antigen expression in human LNCAP cells at 1.25 to 10 uM in presence of fetal bovine serum; assay type: functional, cell-based
LNCaP [3] = assay: Inhibition of prostate specific antigen expression in human LNCAP cells at 100 to 1000 nM in presence of fetal bovine serum; assay type: functional, cell-based
LNCaP [4] = assay: Inhibition of prostate specific antigen expression in human LNCAP cells at 0.625 to 5 uM in presence of fetal bovine serum; assay type: functional, cell-based
LNCaP [5] = assay: Inhibition of prostate specific antigen secretion in human LNCAP cells expressing androgen receptor at 100 to 1000 nM in presence of charcoal stripped serum; assay type: functional, cell-based
Outline: (§1)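 LNCaP/AR cells were made by viral infection with an AR cDNA to express 3–5 fold higher AR levels, mimicking CRPC. They were assayed in charcoal-stripped serum to mimic androgen depletion. Read-out was PSA level, with DMSO as the vehicle.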

LNCaP [6] = assay: Inhibition of prostate specific antigen expression in human LNCAP cells at 0.625 to 20 uM in presence of fetal bovine serum; assay type: functional, cell-based
[7] = biological target: T1, Androgen receptor (Rattus norvegicus); assay: Antagonist activity at androgen receptor in rat prostate gland at 0.625 to 20 uM by luciferase reporter gene assay; assay type: functional, tissue-based
LNCaP [8] = assay: Inhibition of prostate specific antigen expression in human LNCAP cells in presence of fetal bovine serum; assay type: functional, cell-based
LNCaP [9] = assay: Inhibition of prostate specific antigen secretion in human LNCAP cells expressing androgen receptor at 1.25 to 10 uM in presence of charcoal stripped serum; assay type: functional, cell-based; outline: as §1

N#Cc1ccc(N2C(=O)C3(CCC3)N(c3ccc(O)cc3F)C2=S)cc1C(F)(F)F
Activity [1]: Active

Cc1ccc(N2/C(=N/c3ccc(C#N)c(C(F)(F)F)c3)S/C(=N\C(=S)Nc3ccc(C#N)c(C(F)(F)F)c3)C2(C)C)cc1
Activity [1]: Active
Activity (LNCaP [2]): Active

C/N=C1\N(c2ccc(C#N)c(C(F)(F)F)c2)C(=S)N(c2ccc(C)cc2)C12CCC2
Activity [1]: Active
Activity (LNCaP [2]): Active

N#CCCCc1ccc(N2C(=S)N(c3ccc(C#N)c(C(F)(F)F)c3)C(=O)C23CCC3)cc1
Activity (LNCaP [3]): Active

COC(=O)c1ccc(N2C(=S)N(c3ccc(C#N)c(C(F)(F)F)c3)C(=O)C2(C)C)cc1
Activity [1]: Active

N#Cc1ccc(N2C(=O)C3(CCC3)N(c3ccccc3C(=O)O)C2=S)cc1C(F)(F)F
Activity (LNCaP [4]): inactive

CC1(C)C(=S)N(c2ccc(C#N)c(C(F)(F)F)c2)C(=S)N1c1ccc(O)cc1
Activity (LNCaP [4]): Active

Cc1ccc(N2C(=S)N(c3ccc(C#N)c(C(F)(F)F)c3)/C(=N\C(=S)Nc3ccc(C#N)c(C(F)(F)F)c3)C23CCC3)cc1
Activity [1]: Active
Activity (LNCaP [2]): Active

CNC(=O)c1ccc(N2C(=S)N(c3ccc(C#N)c(C(F)(F)F)c3)C(=O)C23CCCC3)cc1F
Activity (LNCaP [5]): Active

CC1(C)C(=O)N(c2ccc(C#N)c(C(F)(F)F)c2)C(=S)N1CCCCCCCN=[N+]=[N-]
Activity (LNCaP [6]): Active

Cc1ccc(N2C(=S)N(c3ccc(C#N)c(C(F)(F)F)c3)/C(=N\C(=S)Nc3ccc(C#N)c(C(F)(F)F)c3)C2(C)CF)cc1 (stereo not drawn)
Activity [1]: Active
Activity (LNCaP [2]): Active

CC1(C)C(=O)N(c2ccc(C#N)c(C(F)(F)F)c2)C(=S)N1CCCN=[N+]=[N-]
Activity (LNCaP [6]): Active

CCCC1C(=O)N(c2ccc(C#N)c(C(F)(F)F)c2)C(=S)N1c1ccc(C)cc1 (stereo not drawn)
Activity [7]: inactive

Cc1ccccc1N1C(=S)N(c2ccc(C#N)c(C(F)(F)F)c2)C(=O)C12CCC2
Activity (LNCaP [4]): Active

Cc1ccc(N2/C(=N/c3ccc(C#N)c(C(F)(F)F)c3)S/C(=N\C(=S)Nc3ccc(C#N)c(C(F)(F)F)c3)C23CCC3)cc1
Activity [1]: Active
Activity (LNCaP [2]): Active

CCC1(C)C(=O)N(c2ccc(C#N)c(C(F)(F)F)c2)C(=S)N1c1ccc(C)cc1 (stereo not drawn)
Activity [7]: inactive

Cc1ccc(N2C(=S)N(c3ccc(C#N)c(C(F)(F)F)c3)C(=O)C23CCCC3)cc1
Activity (LNCaP [6]): Active
Activity (LNCaP [2]): Active

CC1(C)C(=O)N(c2ccc(C#N)c(C(F)(F)F)c2)C(=S)N1CCCCCN=[N+]=[N-]
Activity (LNCaP [6]): Active

N#Cc1ccc(N2C(=O)C3(CCC3)N(c3ccc(-c4ccccc4)cc3)C2=S)cc1C(F)(F)F
Activity (LNCaP [2]): Active

CC1(C)C(=O)N(c2ccc(C#N)c(C(F)(F)F)c2)C(=S)N1c1ccc(C(F)(F)F)cc1
Activity (LNCaP [2]): Active

Cc1ccc(N2C(=S)N(c3ccc(C#N)c(C(F)(F)F)c3)C(=N)C2(C)C)cc1
Activity (LNCaP [4]): Active

Cc1ccc(N2C(=S)N(c3ccc(C#N)c(C(F)(F)F)c3)C(=O)C23CCN(C)CC3)cc1
Activity (LNCaP [6]): inactive

CS(=O)(=O)c1ccc(N2C(=S)N(c3ccc(C#N)c(C(F)(F)F)c3)C(=O)C23CCC3)cc1
Activity [1]: Active

Cc1ccc(N2C(=S)N(c3ccc(C#N)c(C(F)(F)F)c3)C(=O)C23CCCCC3)cc1
Activity (LNCaP [6]): inactive

Cc1ccc(N2C(=S)N(c3ccc(C#N)c(C(F)(F)F)c3)/C(=N\C(=S)Nc3ccccc3)C23CCC3)cc1
Activity [1]: Active
Activity (LNCaP [2]): Active

N#Cc1ccc(N2C(=O)C3(CCC3)N(c3ccc(C=O)cc3)C2=S)cc1C(F)(F)F
IC50 (LNCaP [8]): 200 nM

Cc1ccc(N2C(=S)N(c3ccc(C#N)c(C(F)(F)F)c3)C(=O)C2C)cc1 (stereo not drawn)
Activity [7]: inactive

N#Cc1ccc(N2C(=O)C3(CCC3)N(c3ccc(O)cc3)C2=S)cc1C(F)(F)F
Activity (LNCaP [2]): Active

Cc1ccc(N2C(=S)N(c3ccc(C#N)c(C(F)(F)F)c3)C(=N)C23CCC3)cc1
Activity (LNCaP [4]): Active
Activity (LNCaP [2]): Active

CCC1(C)C(=O)N(c2ccc(C)cc2)C(=S)N1c1ccc(C#N)c(C(F)(F)F)c1 (stereo not drawn)
Activity [7]: inactive

CNC(=O)CCc1ccc(N2C(=S)N(c3ccc(C#N)c(C(F)(F)F)c3)C(=O)C23CCC3)cc1
inhibition (LNCaP [9]): Active

CC1(C)C(=O)N(c2ccc(C#N)c(C(F)(F)F)c2)C(=O)N1c1ccc(O)cc1
Activity (LNCaP [4]): Active
Activity [1]: Active

CC1(C)C(=O)N(c2ccc(C#N)c(C(F)(F)F)c2)C(=S)N1c1ccc(O)cc1
Activity (LNCaP [6]): Active
Activity (LNCaP [4]): Active
Activity [7]: Active

CC1(C)C(=O)N(c2ccc(C#N)c(C(F)(F)F)c2)C(=S)N1CCCCO
Activity (LNCaP [6]): Active
Activity (LNCaP [2]): Active

CCC1C(=O)N(c2ccc(C#N)c(C(F)(F)F)c2)C(=S)N1c1ccc(C)cc1 (stereo not drawn)
Activity [7]: inactive

CC(O)c1ccc(N2C(=S)N(c3ccc(C#N)c(C(F)(F)F)c3)C(=O)C23CCC3)cc1 (stereo not drawn)
IC50 (LNCaP [8]): 200 nM

N#Cc1ccc(N2C(=O)C3(CCC3)N(c3ccc(N4CCNCC4)cc3)C2=S)cc1C(F)(F)F
inhibition (LNCaP [9]): Active

Cc1ccc(N2C(=S)N(c3ccc(C#N)c(C(F)(F)F)c3)C(=O)C2(C)CF)cc1 (stereo not drawn)
Activity (LNCaP [4]): Active

N#Cc1ccc(N2C(=O)C3(CCC3)N(c3ccc(/C=C/C(N)=O)cc3)C2=S)cc1C(F)(F)F
IC50 (LNCaP [8]): 100 nM

CCC1(CC)C(=O)N(c2ccc(C)cc2)C(=S)N1c1ccc(C#N)c(C(F)(F)F)c1
Activity [7]: inactive

CC/N=C1\N(c2ccc(C#N)c(C(F)(F)F)c2)C(=S)N(c2ccc(C)cc2)C1(C)C
Activity [1]: Active
Activity (LNCaP [2]): Active

CC1(C)C(=O)N(c2ccc(C#N)c(C(F)(F)F)c2)C(=S)N1c1ccccc1
Activity (LNCaP [6]): Active
Activity [7]: Active

N#Cc1ccc(N2C(=O)C3(CCC3)N(c3ccc(CO)cc3)C2=S)cc1C(F)(F)F
IC50 (LNCaP [8]): 200 nM

N#Cc1ccc(N2C(=O)C3(CCC3)N(c3ccc(CCC(N)=O)cc3)C2=S)cc1C(F)(F)F
inhibition (LNCaP [9]): Active

N#Cc1ccc(N2C(=O)C3(CCC3)N(c3ccc(/C=C/CO)cc3)C2=S)cc1C(F)(F)F
IC50 (LNCaP [8]): 100 nM

CS(=O)(=O)N1CCN(c2ccc(N3C(=S)N(c4ccc(C#N)c(C(F)(F)F)c4)C(=O)C34CCC4)cc2)CC1
inhibition (LNCaP [9]): Active

Cc1ccc(N2C(=S)N(c3ccc(C#N)c(C(F)(F)F)c3)/C(=N\C(=S)Nc3ccc(C#N)c(C(F)(F)F)c3)C2(C)C)cc1
Activity [1]: Active
Activity (LNCaP [2]): Active

Cc1ccc(N2C(=S)N(c3ccc(C#N)c(C(F)(F)F)c3)C(=O)C2(CCl)CCl)cc1
Activity (LNCaP [4]): inactive

Cc1ccc(N2C(=S)N(c3ccc(C#N)c(C(F)(F)F)c3)C(=O)C23CCCCCCC3)cc1
Activity (LNCaP [6]): inactive

CC1(C)C(=O)N(c2ccc(C#N)c(C(F)(F)F)c2)C(=S)N1CCCCCCN=[N+]=[N-]
Activity (LNCaP [6]): Active

N#Cc1ccc(N2C(=O)C3(CCC3)N(c3ccc(CCCC(N)=O)cc3)C2=S)cc1C(F)(F)F
inhibition (LNCaP [9]): Active

Cc1ccc(N2C(=S)N(c3ccc(C#N)c(C(F)(F)F)c3)C(=O)C23CCCCCC3)cc1
Activity (LNCaP [6]): inactive

Cc1ccc(N2CC(=O)N(c3ccc(C#N)c(C(F)(F)F)c3)C2=S)cc1
Activity [7]: inactive

N#Cc1ccc(N2C(=O)C3(CCC3)N(c3ccc(CCC(=O)NCCO)cc3)C2=S)cc1C(F)(F)F
inhibition (LNCaP [9]): Active

CC1(C)C(=O)N(c2ccc(C#N)c(C(F)(F)F)c2)C(=S)N1c1ccc(N)cc1
Activity (LNCaP [6]): Active
Activity [7]: Active

CNC(=O)c1ccc(N2C(=S)N(c3ccc(C#N)c(C(F)(F)F)c3)C(=O)C2(C)C)cc1
Activity [1]: Active

CN(C)C(=O)CCCc1ccc(N2C(=S)N(c3ccc(C#N)c(C(F)(F)F)c3)C(=O)C23CCC3)cc1
Activity (LNCaP [3]): Active

CC1(C)C(=O)N(c2ccc(C#N)c(C(F)(F)F)c2)C(=S)N1c1ccc(N=[N+]=[N-])cc1
Activity (LNCaP [6]): Active
Activity [7]: Active

CCC1(CC)C(=O)N(c2ccc(C#N)c(C(F)(F)F)c2)C(=S)N1c1ccc(C)cc1
Activity [7]: inactive

CNC(=O)c1ccc(N2C(=S)N(c3ccc(C#N)c(C(F)(F)F)c3)C(=O)C23CCC3)cc1
Activity [1]: Active

CNC(=O)c1ccc(N2C(=S)N(c3ccc(C#N)c(C(F)(F)F)c3)C(=O)C2(C)C)cc1F
Activity (LNCaP [5]): Active
